Source: ChEMBL document CHEMBL4680121, “Development of (4-methoxyphenyl)-1H-tetrazol-5-amine regioisomers as a new class of selective antitubercular agents” (Eur J Med Chem, 2020)

How the values were obtained:
[1] = tested on: Mycolicibacterium fortuitum; assay: Antibacterial activity against Mycobacterium fortuitum assessed as inhibition of microbial growth incubated for 1 week by MABA method; type: functional; conditions: 168 h, time 1 weeks
In short: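 Microplate Alamar Blue assay using two-fold serial microdilution in Middlebrook 7H9 broth with 10% OADC, compounds 0.125–512 µg/ml from DMSO stocks. Inoculum came from fresh LJ culture, was adjusted to McFarland 1 and diluted 1:20. Plates were incubated 1 week at 37 °C, Alamar blue was added and plates were re-incubated 24 h. MIC was the lowest concentration preventing the blue-to-pink change. Each plate carried growth and sterile controls.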

[2] = tested on: Mycobacterium tuberculosis; assay: Antitubercular activity against Mycobacterium tuberculosis H37Rv ATCC 25618 assessed as fractional inhibitory concentration index incubated for 14 days in presence of 1/2 x MIC rifampicin by MABA method; type: functional; conditions: time 14 day
In short: (§1)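 Interaction analysis in Middlebrook 7H9 with 10% OADC. Combination MICs came from mixing the derivative (1 to 1/32 MIC) with the reference drug at 1/2 MIC, and the reverse, after 14 days at 37 °C with McFarland 1 inoculum. FICI was calculated from the combination MIC values and the MICs alone.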

[3] = tested on: Mycobacterium tuberculosis; assay: Antitubercular activity against Mycobacterium tuberculosis H37Rv ATCC 25618 assessed as fractional inhibitory concentration index incubated for 14 days in presence of 1/2 x MIC ethambutol by MABA method; type: functional; conditions: time 14 day; in short: as §1
[4] = tested on: Staphylococcus epidermidis; assay: Antibacterial activity against Staphylococcus epidermidis ATCC 35984/RP62A assessed as bacterial growth inhibition measured after 18 hrs by two-fold serial microdilution method; type: functional
In short: (§2)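 Two-fold serial broth microdilution in MH II medium following modified CLSI procedures. Compounds were dissolved in DMSO and diluted in medium to at most 1% solvent, tested from 0.03125 to 512 μg/ml. Final inoculum 10^6 CFU/ml. MIC was taken as the lowest concentration with no visible growth after 18 h at 35 °C.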

Staphylococcus aureus = assay: Antibacterial activity against Staphylococcus aureus NCTC 4163 assessed as bacterial growth inhibition measured after 18 hrs by two-fold serial microdilution method; type: functional; in short: as §2
Pseudomonas aeruginosa = assay: Antibacterial activity against Pseudomonas aeruginosa NCTC 6749 assessed as bacterial growth inhibition measured after 18 hrs by two-fold serial microdilution method; type: functional; in short: as §2
Klebsiella pneumoniae = assay: Antibacterial activity against Klebsiella pneumoniae ATCC 10031 assessed as bacterial growth inhibition measured after 18 hrs by two-fold serial microdilution method; type: functional; in short: as §2
Proteus vulgaris = assay: Antibacterial activity against Proteus vulgaris NCTC 4635 assessed as bacterial growth inhibition measured after 18 hrs by two-fold serial microdilution method; type: functional; in short: as §2
HaCaT = assay: Cytotoxicity against human HaCaT cells assessed as reduction in cell viability measured after 72 hrs by MTT assay; type: cell-based
In short: (§3)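 MTT viability assay on cells grown in DMEM with 10% heat-inactivated FBS, penicillin/streptomycin and 20 mM HEPES at 37 °C/5% CO2. Cells were seeded at 1×10^4 per well and allowed to adhere for 24 h, then the medium was refreshed. Compounds were added at 20–140 μM for 72 h at 37 °C, followed by MTT (0.5 mg/mL in serum-free medium) for 4 h. Untreated cells served as control. IC50 is the concentration giving 50% growth inhibition versus control.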

Caco-2 = assay: Cytotoxicity against human Caco-2 cells assessed as LDH release at 100 uM incubated for 72 hrs by LDH assay; type: cell-based; conditions: caco-2, 72 h
In short: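 LDH release measured with a kit after 72 h exposure to 100 μM compound. Cells were seeded at 1×10^4 per well in DMEM or EMEM with 2% FBS. Absorbance was read at 490 nm. Release (%) = (A sample − A low control)/(A high control − A low control) × 100, with the Triton X-100 (1%) control taken as 100% release. Values are mean ± SD of three independent experiments run in triplicate.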

[5] = tested on: Mycobacterium tuberculosis; assay: Antitubercular activity against Mycobacterium tuberculosis H37Rv ATCC 25618 assessed as reduction in bacterial growth incubated for 14 days in presence of 1/2 x MIC streptomycin by MABA method; type: functional; conditions: H37Rv ATCC 25618, 336 h, time 14 day
In short: (§4)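 Checkerboard-type combination in Middlebrook 7H9 with 10% OADC. The test derivative at 1 to 1/32 of its MIC alone was mixed with the reference drug fixed at 1/2 its MIC. 4 ml samples were inoculated with McFarland 1 suspension and incubated 14 days at 37 °C. MIC is the lowest derivative concentration in combination that inhibited growth in liquid medium.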

[6] = tested on: Mycobacterium tuberculosis; assay: Antitubercular activity against Mycobacterium tuberculosis H37Rv ATCC 25618 assessed as reduction in bacterial growth incubated for 14 days in presence of 1/2 x MIC ethambutol by MABA method; type: functional; conditions: H37Rv ATCC 25618, 336 h, time 14 day; in short: as §4
[7] = tested on: Mycobacterium tuberculosis; assay: Antitubercular activity against Mycobacterium tuberculosis H37Rv ATCC 25618 assessed as isoniazid MIC incubated for 14 days in presence of isoniazid by MABA method; type: functional; conditions: H37Rv ATCC 25618, 336 h, time 14 day
In short: (§5)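 In Middlebrook 7H9 with 10% OADC, the reference drug (INH, RMP, SM or EMB) at 1 to 1/32 of its MIC alone was mixed with the test derivative fixed at 1/2 its MIC. 4 ml samples were inoculated with McFarland 1 suspension and incubated 14 days at 37 °C. MIC is the lowest drug concentration in combination that inhibited growth.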

[8] = tested on: Mycobacterium tuberculosis; assay: Antitubercular activity against Mycobacterium tuberculosis H37Rv ATCC 25618 assessed as streptomycin MIC incubated for 14 days in presence of streptomycin by MABA method; type: functional; conditions: H37Rv ATCC 25618, 336 h, time 14 day; in short: as §5
[9] = tested on: Mycobacterium tuberculosis; assay: Antitubercular activity against Mycobacterium tuberculosis Spec.192 assessed as reduction in bacterial growth incubated for 14 days in presence of 1/2 x MIC isoniazid by MABA method; type: functional; conditions: Mycobacterium tuberculosis, 192, 336 h; time 14 day; in short: as §4
[10] = tested on: Mycobacterium tuberculosis; assay: Antitubercular activity against Mycobacterium tuberculosis Spec.192 assessed as reduction in bacterial growth incubated for 14 days in presence of 1/2 x MIC streptomycin by MABA method; type: functional; conditions: Mycobacterium tuberculosis, 192, 336 h; time 14 day; in short: as §4
[11] = tested on: Mycobacterium tuberculosis; assay: Antitubercular activity against Mycobacterium tuberculosis Spec.192 assessed as streptomycin MIC incubated for 14 days in presence of streptomycin by MABA method; type: functional; conditions: Mycobacterium tuberculosis, 192, 336 h; time 14 day; in short: as §5
[12] = tested on: Mycobacterium tuberculosis; assay: Antitubercular activity against Mycobacterium tuberculosis Spec.192 assessed as ethambutol MIC incubated for 14 days in presence of ethambutol by MABA method; type: functional; conditions: Mycobacterium tuberculosis, 192, 336 h; time 14 day; in short: as §5
V79 = assay: Cytotoxicity against Chinese Hamster V79 cells assessed as reduction in cell viability at 100 uM measured after 72 hrs by MTT assay; type: cell-based, Cricetulus griseus; conditions: v79, 72 h; in short: as §3
[13] = tested on: Mycobacterium tuberculosis; assay: Potentiation of streptomycin-induced antimycobacterial activity against Mycobacterium tuberculosis H37Rv ATCC 25618 assessed as fold decrease in streptomycin MIC at 1/2X MIC incubated for 14 days in presence of streptomycin by MABA method; type: functional; conditions: time 14 day
In short: (§6)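 Combination assay in Middlebrook 7H9 broth with 10% OADC. The reference drug (INH, RMP, SM or EMB) was varied from 1 to 1/32 of its MIC, and the test derivative was fixed at 1/2 its own MIC. Single-agent MICs were determined first by MABA. Inoculum was 1 McFarland, with 14 days of incubation at 37 °C. The endpoint was the lowest reference-drug concentration that inhibited growth.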

[14] = tested on: Mycobacterium tuberculosis; assay: Potentiation of streptomycin-induced antimycobacterial activity against Mycobacterium tuberculosis Spec.192 assessed as fold decrease in streptomycin MIC at 1/2X MIC incubated for 14 days in presence of streptomycin by MABA method; type: functional; conditions: time 14 day; in short: as §6

COc1ccc(-n2nnnc2Nc2cccc(Br)c2)cc1
MIC [1]: 256 µg/mL
fractional inhibitory concentration index (FICI) [2]: 0.5
fractional inhibitory concentration index (FICI) [3]: 0.75
MIC [4]: > 256 µg/mL
MIC (Staphylococcus aureus): > 256 µg/mL
MIC (Pseudomonas aeruginosa): > 256 µg/mL
MIC (Klebsiella pneumoniae): > 256 µg/mL
MIC (Proteus vulgaris): > 256 µg/mL
IC50 (HaCaT): 138 µM
Activity (Caco-2): < 17%
MIC [5]: 0.5 µg/mL
MIC [6]: 0.5 µg/mL
MIC [7]: 0.5 µg/mL
MIC [8]: 0.25 µg/mL
MIC [9]: 0.25 µg/mL
MIC [10]: 0.5 µg/mL
MIC [11]: 0.25 µg/mL
MIC [12]: 1 µg/mL
Activity (V79): Non-Toxic
fold change (FC) [13]: 2
fold change (FC) [14]: 2

COc1ccc(-n2nnnc2Nc2ccc(Br)cc2)cc1
MIC [1]: > 512 µg/mL
fractional inhibitory concentration index (FICI) [2]: 0.5
fractional inhibitory concentration index (FICI) [3]: 0.625
MIC [4]: > 256 µg/mL
MIC (Staphylococcus aureus): > 256 µg/mL
MIC (Pseudomonas aeruginosa): > 256 µg/mL
MIC (Klebsiella pneumoniae): > 256 µg/mL
MIC (Proteus vulgaris): > 256 µg/mL
IC50 (HaCaT): 131 µM
Activity (Caco-2): Non-Toxic
MIC [5]: 0.25 µg/mL
MIC [6]: 0.25 µg/mL
MIC [7]: 0.5 µg/mL
MIC [8]: 0.25 µg/mL
MIC [9]: 0.25 µg/mL
MIC [10]: 0.25 µg/mL
MIC [11]: 0.25 µg/mL
MIC [12]: 1 µg/mL
Activity (V79): Non-Toxic
fold change (FC) [13]: 4
fold change (FC) [14]: 4
